Data: BindingDB's records for doi:10.1021/jm980722p (Merck Research Laboratories, 1999)

biological target: Integrin alpha-IIb/beta-3 (Homo sapiens, UniProt P08514+P05106); experiment: The compound was tested in vitro for the inhibition of aggregation of human gel-filtered platelets(GFP)
In short: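 Human gel-filtered platelets at 2 × 10⁸/mL were mixed with 0.1 mg/mL human fibrinogen, 1 mM CaCl₂ and the test compound, then challenged with ADP. Aggregation was read by light transmittance at 37 °C against control samples.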

Integrin alpha-IIb/beta-3, sequence (P05106 27-788 limits assumed): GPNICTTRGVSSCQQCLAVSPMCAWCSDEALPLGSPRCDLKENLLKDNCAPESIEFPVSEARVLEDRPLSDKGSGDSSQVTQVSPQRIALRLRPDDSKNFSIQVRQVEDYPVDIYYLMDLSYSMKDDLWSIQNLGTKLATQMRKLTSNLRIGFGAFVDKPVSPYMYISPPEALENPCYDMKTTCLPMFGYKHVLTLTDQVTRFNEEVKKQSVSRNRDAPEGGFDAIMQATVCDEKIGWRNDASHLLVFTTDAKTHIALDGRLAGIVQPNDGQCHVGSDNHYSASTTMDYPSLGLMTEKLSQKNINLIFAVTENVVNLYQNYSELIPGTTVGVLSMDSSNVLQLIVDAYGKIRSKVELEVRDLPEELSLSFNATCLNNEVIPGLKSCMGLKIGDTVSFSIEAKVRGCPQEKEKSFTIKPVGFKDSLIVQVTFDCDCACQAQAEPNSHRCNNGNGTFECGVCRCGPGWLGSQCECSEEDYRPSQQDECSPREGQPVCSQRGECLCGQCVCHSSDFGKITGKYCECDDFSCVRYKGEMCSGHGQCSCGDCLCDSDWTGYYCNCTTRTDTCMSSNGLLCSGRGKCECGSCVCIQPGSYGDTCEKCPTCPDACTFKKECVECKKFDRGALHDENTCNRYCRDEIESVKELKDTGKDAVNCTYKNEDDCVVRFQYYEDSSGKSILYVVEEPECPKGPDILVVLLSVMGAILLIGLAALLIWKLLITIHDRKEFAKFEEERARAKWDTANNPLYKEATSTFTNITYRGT
Integrin alpha-IIb/beta-3, sequence (P08514 32-887 limits assumed): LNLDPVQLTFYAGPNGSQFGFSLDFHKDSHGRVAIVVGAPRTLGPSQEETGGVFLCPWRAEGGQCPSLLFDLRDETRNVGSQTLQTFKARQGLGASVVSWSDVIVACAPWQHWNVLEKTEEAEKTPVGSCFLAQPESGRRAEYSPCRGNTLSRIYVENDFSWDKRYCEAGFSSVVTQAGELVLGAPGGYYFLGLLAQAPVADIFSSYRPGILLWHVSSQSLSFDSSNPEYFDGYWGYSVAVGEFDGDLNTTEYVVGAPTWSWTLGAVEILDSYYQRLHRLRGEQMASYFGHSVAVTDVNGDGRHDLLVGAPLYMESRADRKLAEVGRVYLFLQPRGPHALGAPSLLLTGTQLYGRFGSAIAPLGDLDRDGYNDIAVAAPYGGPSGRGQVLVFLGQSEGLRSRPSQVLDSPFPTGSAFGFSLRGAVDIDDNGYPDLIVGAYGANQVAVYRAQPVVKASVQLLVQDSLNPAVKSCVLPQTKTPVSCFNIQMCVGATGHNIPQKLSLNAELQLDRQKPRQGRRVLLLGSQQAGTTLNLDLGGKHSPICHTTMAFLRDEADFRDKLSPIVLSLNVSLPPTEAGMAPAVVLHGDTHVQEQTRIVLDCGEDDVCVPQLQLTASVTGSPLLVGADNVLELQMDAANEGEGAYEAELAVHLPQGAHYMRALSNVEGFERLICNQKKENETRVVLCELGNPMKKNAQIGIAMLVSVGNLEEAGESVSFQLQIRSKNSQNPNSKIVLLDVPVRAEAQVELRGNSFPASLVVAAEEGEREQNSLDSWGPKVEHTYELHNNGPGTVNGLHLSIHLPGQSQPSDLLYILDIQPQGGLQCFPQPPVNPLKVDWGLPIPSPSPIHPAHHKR
Integrin alpha-IIb/beta-3, sequence (P08514 891-1039 limits assumed): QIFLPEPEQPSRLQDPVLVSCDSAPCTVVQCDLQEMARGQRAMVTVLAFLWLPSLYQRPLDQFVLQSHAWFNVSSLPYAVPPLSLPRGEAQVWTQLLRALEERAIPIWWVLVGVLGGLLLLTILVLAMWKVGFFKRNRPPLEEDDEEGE

| Structure (SMILES) | IC50 |
| --- | --- |
| O=C(NC[C@H](NS(=O)(=O)c1cccs1)C(=O)O)c1cc2sc(CCC3CCNCC3)cc2s1 [(S)-3-{[5-(2-Piperidin-4-yl-ethyl)-thieno[3,2-b]thiophene-2-carbonyl]-amino}-2-(thiophene-2-sulfonylamino)-propionic acid] | 13 nM |
| O=C(NC[C@H](NS(=O)(=O)c1cccnc1)C(=O)O)c1cc2cc(CCCC3CCNCC3)sc2s1 [(S)-3-{[5-(3-Piperidin-4-yl-propyl)-thieno[2,3-b]thiophene-2-carbonyl]-amino}-2-(pyridine-3-sulfonylamino)-propionic acid] | 23 nM |
| CCOCCS(=O)(=O)N[C@@H](CNC(=O)c1cc2sc(CCC3CCNCC3)cc2s1)C(=O)O [(S)-2-(2-Ethoxy-ethanesulfonylamino)-3-{[5-(2-piperidin-4-yl-ethyl)-thieno[3,2-b]thiophene-2-carbonyl]-amino}-propionic acid] | 10 nM |
| O=C(NC[C@@H](NS(=O)(=O)c1ccccc1)C(=O)O)c1cc2cc(CCC3CCNCC3)sc2s1 | 36 nM |
| CCCCS(=O)(=O)N[C@@H](CNC(=O)c1cc2cc(CCC3CCNCC3)sc2s1)C(=O)O [(S)-2-(Butane-1-sulfonylamino)-3-{[5-(2-piperidin-4-yl-ethyl)-thieno[2,3-b]thiophene-2-carbonyl]-amino}-propionic acid] | 32 nM |
| O=C(NC[C@H](NS(=O)(=O)c1ccc(Cl)cc1)C(=O)O)c1cc2cc(CCC3CCNCC3)sc2s1 [(S)-2-(4-Chloro-benzenesulfonylamino)-3-{[5-(2-piperidin-4-yl-ethyl)-thieno[2,3-b]thiophene-2-carbonyl]-amino}-propionic acid] | 11 nM |
| O=C(NC[C@H](NS(=O)(=O)c1cccs1)C(=O)O)c1cc2cc(CCC3CCNCC3)sc2s1 [(S)-3-{[5-(2-Piperidin-4-yl-ethyl)-thieno[2,3-b]thiophene-2-carbonyl]-amino}-2-(thiophene-2-sulfonylamino)-propionic acid] | 9 nM |
| CCOCCS(=O)(=O)N[C@@H](CNC(=O)c1cc2cc(CCC3CCNCC3)sc2s1)C(=O)O [(S)-2-(2-Ethoxy-ethanesulfonylamino)-3-{[5-(2-piperidin-4-yl-ethyl)-thieno[2,3-b]thiophene-2-carbonyl]-amino}-propionic acid] | 7 nM |
| CS(=O)(=O)N[C@@H](CNC(=O)c1cc2sc(CCC3CCNCC3)cc2s1)C(=O)O [(S)-2-Methanesulfonylamino-3-{[5-(2-piperidin-4-yl-ethyl)-thieno[3,2-b]thiophene-2-carbonyl]-amino}-propionic acid] | 14 nM |
| CCCCS(=O)(=O)N[C@@H](CNC(=O)c1cc2sc(CCC3CCNCC3)cc2s1)C(=O)O [(S)-2-(Butane-1-sulfonylamino)-3-{[5-(2-piperidin-4-yl-ethyl)-thieno[3,2-b]thiophene-2-carbonyl]-amino}-propionic acid] | 10 nM |
| O=C(NC[C@H](NS(=O)(=O)c1cccnc1)C(=O)O)c1cc2sc(CCC3CCNCC3)cc2s1 [(S)-3-{[5-(2-Piperidin-4-yl-ethyl)-thieno[3,2-b]thiophene-2-carbonyl]-amino}-2-(pyridine-3-sulfonylamino)-propionic acid] | 15 nM |
| O=C(NC[C@H](NS(=O)(=O)c1cccnc1)C(=O)O)c1cc2cc(C3CCNCC3)sc2s1 [(S)-3-[(5-Piperidin-4-yl-thieno[2,3-b]thiophene-2-carbonyl)-amino]-2-(pyridine-3-sulfonylamino)-propionic acid] | 21 nM |
| O=C(NC[C@@H](NS(=O)(=O)c1cccnc1)C(=O)O)c1cc2cc(CCC3CCNCC3)sc2s1 | 19 nM |
| O=C(O)CCNC(=O)c1cc2sc(CCC3CCNCC3)cc2s1 [3-{[5-(2-Piperidin-4-yl-ethyl)-thieno[3,2-b]thiophene-2-carbonyl]-amino}-propionic acid] | 500 nM |
| CS(=O)(=O)N[C@@H](CNC(=O)c1cc2cc(CCC3CCNCC3)sc2s1)C(=O)O [(S)-2-Methanesulfonylamino-3-{[5-(2-piperidin-4-yl-ethyl)-thieno[2,3-b]thiophene-2-carbonyl]-amino}-propionic acid] | 15 nM |
| O=C(O)CCNC(=O)c1cc2cc(CCC3CCNCC3)sc2s1 [3-{[5-(2-Piperidin-4-yl-ethyl)-thieno[2,3-b]thiophene-2-carbonyl]-amino}-propionic acid] | 410 nM |
